Rows were chosen to be rich in hits. Some 2.3% of all compounds tested hit in one or more screens of this group.
TRPC6 inhibitor: blocks the mouse TRPC6 cation channel; B-score at 10 µM; 310,000 tested, 1.1% active; AID 2553; HEK293-TRPC6, membrane potential dye, ACh-evoked depolarization; stronger effect = lower value;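 active = B-score under library mean minus 3 SD, initial fluorescence not abnormally high, positive integrated signal ratio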;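 note: B-score derived from integrated fluorescence ratio over the kinetic read; more negative B-score means stronger inhibition of depolarization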
Target sequence (Q61143 whole entry, looked up): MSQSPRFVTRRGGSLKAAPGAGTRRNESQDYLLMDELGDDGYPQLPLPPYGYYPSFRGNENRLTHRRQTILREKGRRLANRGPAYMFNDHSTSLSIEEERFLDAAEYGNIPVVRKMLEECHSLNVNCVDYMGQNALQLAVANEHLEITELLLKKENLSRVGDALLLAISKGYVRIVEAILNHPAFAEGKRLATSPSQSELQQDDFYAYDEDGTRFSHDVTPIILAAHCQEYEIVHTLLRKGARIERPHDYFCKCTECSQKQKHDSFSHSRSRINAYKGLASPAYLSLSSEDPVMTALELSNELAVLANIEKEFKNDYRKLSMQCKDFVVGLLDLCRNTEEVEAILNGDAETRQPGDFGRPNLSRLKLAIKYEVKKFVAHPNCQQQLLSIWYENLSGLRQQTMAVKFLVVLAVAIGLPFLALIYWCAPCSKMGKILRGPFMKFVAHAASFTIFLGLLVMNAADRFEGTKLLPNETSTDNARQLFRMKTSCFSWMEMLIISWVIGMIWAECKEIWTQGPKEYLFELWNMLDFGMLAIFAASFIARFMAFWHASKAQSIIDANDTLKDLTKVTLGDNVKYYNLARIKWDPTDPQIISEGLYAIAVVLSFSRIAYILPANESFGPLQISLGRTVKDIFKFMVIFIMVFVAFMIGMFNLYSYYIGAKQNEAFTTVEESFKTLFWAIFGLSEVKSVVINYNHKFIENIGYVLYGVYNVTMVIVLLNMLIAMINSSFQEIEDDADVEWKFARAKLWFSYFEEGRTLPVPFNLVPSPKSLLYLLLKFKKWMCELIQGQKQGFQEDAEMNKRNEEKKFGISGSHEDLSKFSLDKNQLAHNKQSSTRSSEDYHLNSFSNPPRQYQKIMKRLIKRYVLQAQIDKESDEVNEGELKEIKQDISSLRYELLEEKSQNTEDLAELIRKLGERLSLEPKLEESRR
TRPC4 potent: allosterically enhances the mouse TRPC4 cation channel; Q9QUQ5; HEK293 TRPC4beta/mu-opioid, DAMGO EC20, Fluo-4 Ca2+ flux; stronger effect = higher value; B-score at 10 µM; 310,000 tested, 0.42% active; AID 2227;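 active = B-score of calcium response area above 5 SD of library B-scores, with initial fluorescence ratio within 5 SD of library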;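 note: B-score of integrated fluorescence ratio over time as area under calcium response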
TRPC4 block: inhibitors of mouse TRPC4 channel; Q9QUQ5; HEK293 TRPC4beta/mu-opioid, DAMGO-evoked Fluo4 calcium flux; stronger effect = lower value; B-score at 10 µM; 300,000 tested, 0.39% active; AID 2247;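 active = B-score over 3 SD under the library average, no early fluorescence shift, positive overall ratio signal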
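material = TRPC4beta/mu-opioid receptor HEK293 cell line | probe or stimulus = sequential submaximal and maximal DAMGO stimulation | compound dosing = one concentration per compound | measured by = Fluo4 Ca2+ flux fluorescence | evaluation = integrated fluorescence ratio relative to baseline, converted to per-well B score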
TRPC6 activator: mouse TRPC6 channel activation. B-score at 10 µM. 310,000 tested, 0.13% active. Q61143. HEK293-TRPC6 membrane potential dye fluorescence; stronger effect = higher value;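 active = B-score of the integrated fluorescence ratio above library mean plus 3 SD, and starting fluorescence ratio within library mean plus 5 SD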;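 note: higher score means more depolarization so channel activation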
TRPC4 act: activators of mouse TRPC4 channel | Q9QUQ5 | AID 2237 | 310,000 tested, 0.49% active | B-score at 10 µM | HEK293 TRPC4beta/mu-opioid, Fluo4 calcium fluorescence; stronger effect = higher value;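 active = B-score above 5 SD of library B-scores, and initial fluorescence ratio not above library mean plus 5 SD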;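 note: positive B-score marks a calcium rise read as TRPC4 activation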
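Assay system: HEK293 cells stably co-expressing mouse TRPC4beta and mu-opioid receptor / Timing: Fluo4 dye loading 45 min at room temperature, 110 s recording / Signal: Fluo4 calcium-sensitive dye fluorescence, kinetic, 1 Hz baseline / Read-out: integrated baseline-normalised fluorescence ratio, converted to per-well B score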
TRPC4 spec 2: second selectivity test of TRPC6 inhibitors: effect on mouse TRPC4 | inhibition, % at 10 µM | shares compounds with TRPC6 inhibitor | HEK293 TRPC4/MOR, membrane potential dye fluorescence; channel activated by saturating DAMGO dose | 920 tested, 42% active;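 active = compounds whose fluorescence signal differed from control wells by over 3 SD, either direction, in both duplicate plates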
TRPC4 spec: selectivity of TRPC6 inhibitors: effect on mouse TRPC4 | HEK293 TRPC4/mu-opioid, membrane potential fluorescence | activity change, negative = inhibition, % at 10 µM | shares compounds with TRPC6 inhibitor | 920 tested, 61% active;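 active = rise or fall in signal beyond 3 SD of buffer-only wells in both replicate plates, either sign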;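 note: integrated kinetic ratio of fluorescence range over baseline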
HEK293 MPD ctr 2-1: second check of TRPC6 inhibitor effects in parental HEK293 cells | parental HEK293 membrane potential dye fluorescence; maximal acetylcholine challenge after compound addition | 920 tested, 31% active | AID 2779 | shares compounds with TRPC6 inhibitor | signal change vs control, % at 10 µM;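 active = membrane potential signal moving either way by over 3 SD of the maximum-effect control, in both duplicate plates, meaning non-specific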
HEK293 MPD ctr-1: counter-screen for TRPC6 inhibitors: effect in parental HEK293 cells. 920 tested, 60% active. membrane potential signal change, % at 10 µM. AID 2780. parental HEK293 membrane potential dye fluorescence. shares compounds with TRPC6 inhibitor;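 active = membrane potential signal shifting up or down by more than 3 SD of buffer-only wells, on both duplicate plates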
HEK293 MPD ctr-2: parental HEK293 nonspecific activity of TRPC6 modulators; shares compounds with TRPC6 inhibitor; membrane potential dye fluorescence; membrane potential signal change, % at 10 µM; 2,400 tested, 51% active; AID 488924;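 active = membrane potential signal moves up or down beyond 5 SD from buffer-only wells, on both duplicate plates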
HEK293 MPD ctr 2-2: second counter-screen for TRPC6 modulators: effect in parental HEK293 cells; 2,400 tested, 14% active; inhibition, % at 10 µM; membrane potential dye fluorescence; after compound, maximal acetylcholine stimulation; shares compounds with TRPC6 inhibitor;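 active = membrane potential signal drops by more than 5 SD from the mean control signal, in both duplicate plates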;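 note: plate controls were acetylcholine ECmax control wells for no effect and buffer only wells for full effect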
TRPC4/MOR mod: tests whether TRPC6 modulators also affect mouse TRPC4. shares compounds with TRPC6 inhibitor. HEK293 TRPC4/mu-opioid, membrane potential fluorescence. percent change from control (negative = decrease, positive = increase), % at 10 µM. 2,400 tested, 69% active;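 active = membrane potential signal moved up or down beyond 5 SD of buffer control wells, in both duplicate plates, actives on both sides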;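 note: plate controls were assay buffer wells for no effect and DAMGO maximal-effect wells for full effect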
TRPC4 ctr inh 2: mouse TRPC4 off-target activity of TRPC6 modulators, second screen; AID 488928; HEK293 TRPC4/mu-opioid, membrane potential dye fluorescence; stimulated with maximal-effect DAMGO; inhibition, % at 10 µM; 2,400 tested, 55% active; shares compounds with TRPC6 inhibitor;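 active = drop in membrane potential signal beyond 5 SD of the control wells in both duplicate plates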;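 note: TRPC4 counter screen for TRPC6 hits run under conditions tuned for TRPC6 not TRPC4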
TRPC6 block conf: confirmation of mouse TRPC6 inhibitors | inhibition, % at 10 µM | shares compounds with TRPC6 inhibitor | HEK293-TRPC6, membrane potential dye, ACh-evoked depolarization | 3,300 tested, 43% active;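 active = fluorescence ratio falls more than 5 SD below the full-stimulation control mean, in both duplicate runs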;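 note: integrated fluorescence ratio of peak minus minimum over baseline after agonist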
TRPC6 act confirm: mouse TRPC6 activator confirmation; shares compounds with TRPC6 inhibitor; HEK293-TRPC6 membrane potential dye fluorescence, FDSS; activation, % at 10 µM; 2,800 tested, 11% active; AID 488961;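 active = ratio signal rise beyond 5 SD above unstimulated control wells' mean, seen in both duplicate runs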;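 note: plate controls were buffer EC0 wells for no effect and acetylcholine ECmax response for full effect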
Numbers without * were called inactive; i = inactive; · = no result given.

SMILES	TRPC6 inhibitor	TRPC4 potent	TRPC4 block	TRPC6 activator	TRPC4 act	HEK293 MPD ctr-2	HEK293 MPD ctr 2-2	TRPC4/MOR mod	TRPC4 ctr inh 2	TRPC6 block conf	TRPC6 act confirm	others
Cc1ccc(-n2cccn2)c(CN2CCCC(C(=O)c3ccc4c(c3)OCO4)C2)c1 (stereo unspecified)	-6.8*	i	-8*	i	i	190%*	i	14%*	83%*	53%*	·
Cc1oc(-c2ccccc2F)nc1CN1CCC(C(=O)NC2CCCc3ccccc32)CC1 (stereo unspecified)	-8.8*	i	i	i	i	·	·	·	·	i	i	TRPC4 spec 2=34%*;TRPC4 spec=29%*;HEK293 MPD ctr 2-1=293%*;HEK293 MPD ctr-1=9.1%*
CN(C)CCOC1c2ccccc2CSc2ccccc21 (stereo unspecified)	-7.8*	i	i	i	i	·	·	·	·	53%*	·	TRPC4 spec 2=i;TRPC4 spec=5.7%*;HEK293 MPD ctr 2-1=40%*;HEK293 MPD ctr-1=6.8%*
CCN(CC)CC(=O)N1c2ccccc2Sc2ccc(Cl)cc21	-8.2*	i	i	i	i	·	·	·	·	i	·	TRPC4 spec 2=i;TRPC4 spec=6.0%*;HEK293 MPD ctr 2-1=i;HEK293 MPD ctr-1=7.4%*
CN1CCN(c2ccccc2NC(=O)c2ccc(N3CCCC3)c([N+](=O)[O-])c2)CC1	-11*	i	i	i	i	-108%*	i	-30%*	82%*	58%*	i
N=c1n(CCN2CCCCC2)c2ccccc2n1CC(O)c1ccc(Cl)c(Cl)c1 (stereo unspecified)	i	i	i	i	i	·	·	·	·	·	·
Cc1ccc(NC(=O)CNC(=O)c2ccco2)cc1	i	i	i	i	i	·	·	·	·	·	·
CC1CCCC(NC(=O)/C=C/c2c(F)cccc2Cl)C1C (stereo unspecified)	i	i	i	i	i	·	·	·	·	·	·
CCc1ccc(S(=O)(=O)N2CCCC(N3CCN(c4ccc(OC)cc4)CC3)C2)cc1 (stereo unspecified)	i	i	i	i	i	·	·	·	·	·	·
COc1ccc(NS(=O)(=O)c2cc3c4c(c2)CCN4C(=O)CC3)c(OC)c1	i	i	i	i	i	·	·	·	·	·	·
Cc1nn(C)c(C(=O)N/N=C/c2ccc(C(F)(F)F)cc2)c1[N+](=O)[O-]	-5.8*	i	i	i	i	i	i	-14%*	i	i	i
c1cncc(CNc2ncnc3sccc23)c1	i	i	i	28*	44*	i	i	i	i	i	i
Cc1ccc(OCCNC(=O)c2ccc(NC(=O)CC3SC(N4CCCC4)=NC3=O)cc2)cc1 (stereo unspecified)	i	i	i	i	i	·	·	·	·	·	·
Cc1c(O)c(CN2CCCCC2)cc2c3c(c(=O)oc12)CCC3	-10*	i	i	i	i	-243%*	i	-39%*	i	44%*	i
CCCCSc1nc(O)c(Cc2ccccc2)c(=O)[nH]1	i	i	i	i	i	·	·	·	·	·	·
Cc1ccc(NC(=O)c2cc(N3C(=O)CCC3=O)ccc2N2CCCCC2)cc1	i	i	i	i	i	·	·	·	·	·	·
O=C(c1cc(N2CCOCC2)c(F)cc1[N+](=O)[O-])N1CCOCC1	i	i	i	i	i	·	·	·	·	·	·
CC(=O)Nc1ccc(S(=O)(=O)Nc2ccc3c(c2)C(=O)OC3)cc1	i	i	i	i	i	·	·	·	·	·	·
O=C(O)c1ccc[n+](Cc2ccc([N+](=O)[O-])cc2)c1	i	i	i	i	i	·	·	·	·	·	·
O=C1CCC(C(=O)N2CCc3ccccc3C2)CN1CCCN1CCOCC1 (stereo unspecified)	i	i	i	i	i	·	·	·	·	·	·
Cc1ccccc1OCCCc1c(C)n[nH]c1C	i	i	·	i	i	·	·	·	·	·	·
CCOC(=O)c1c(CN2CCN(C)CC2)n(-c2ccccc2)c2cc(Br)c(O)cc12	i	i	i	i	i	·	·	·	·	·	·
O=C(c1ccco1)N1CCN(C(=O)c2ccccc2OC(=O)C23CC4CC(CC(C4)C2)C3)CC1	i	i	i	i	i	·	·	·	·	·	·
C(#CCN1CCCC1)CC(c1ccccc1)c1ccccc1	-8.6*	i	i	i	i	·	·	·	·	i	·	TRPC4 spec 2=66%*;TRPC4 spec=14%*;HEK293 MPD ctr 2-1=i;HEK293 MPD ctr-1=15%*
CN1CCN(C2CCN(S(=O)(=O)c3ccc(C(C)(C)C)cc3)CC2)CC1	i	i	i	13*	i	193%*	i	32%*	i	i	104%*
CC(CCc1ccccc1)NCc1cccc2ccccc12 (stereo unspecified)	-7.4*	i	i	i	i	·	·	·	·	67%*	·	TRPC4 spec 2=i;TRPC4 spec=32%*;HEK293 MPD ctr 2-1=i;HEK293 MPD ctr-1=15%*
Cc1sc2c3ccsc3ccc2[n+]1C	-8.6*	i	i	i	i	-292%*	71%*	-50%*	58%*	68%*	i
Clc1ccc(SCCCCN2CCNCC2)cc1	-7.5*	14*	i	i	i	·	·	·	·	i	i	TRPC4 spec 2=67%*;TRPC4 spec=i;HEK293 MPD ctr 2-1=i;HEK293 MPD ctr-1=2.5%*

Screening results deposited in PubChem by Johns Hopkins Ion Channel Center.
